The test system of data set [1] is CCRF-CEM. Kind of data set: Cellular uptake in human CCRF-CEM cells at 10 uM after 1 hr by real time fluorescence microscopy. It counts as ADME, cell-based. A digest of the protocol: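 Live CCRF-CEM cells were incubated 1 h with 10 of the fluorescein-labelled conjugates, with DMSO and free 5(6)-carboxyfluorescein as controls, then imaged by fluorescence light microscopy.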

The test system of a further data set is HeLa. The experiment in a line: Cytotoxicity against human HeLa P4/R5 cells by MTS assay. It counts as cell-based. Conditions: read-out: EC50 (the source's name). In general terms: Formazan colour is commonly taken as a measure of viable cells.
For data set [2], the system named is Human immunodeficiency virus 1. The experiment in a line: Antiviral activity against Human immunodeficiency virus 1 3B by MAGI assay. It counts as functional, organism-based.
Data set [3] deals with Human immunodeficiency virus 1. The experiment in a line: Antiviral activity against Human immunodeficiency virus 1 BAL by MAGI assay. The format is functional, organism-based.
In data set [4] the test system is Human immunodeficiency virus 1. Kind of data set: Antiviral activity against Human immunodeficiency virus 1 3B infected in human SupT1 cells by cell-associated transmission assay. The conditions noted are these: SUP-T1. It counts as functional, organism-based.
For data set [5], the species on record is Homo sapiens. The experiment in a line: Spermicidal activity against human sperm assessed as immobolizing sperm treated for 10 mins by microscopy relative to control. The format is functional.
Data set [6] is filed under the species Homo sapiens. Kind of data set: Spermicidal activity against human sperm assessed as sperm tail response at 1 mg/ml for 10 mins by microscopy relative to control. It counts as functional.
In data set [7] the test system is CCRF-CEM. The experiment in a line: Cellular uptake in human CCRF-CEM cells at 10 uM after 1 to 8 hrs by flow cytometry. It counts as ADME, cell-based. Summed up: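 CCRF-CEM T lymphoblastoid cells grown to 70% confluency, then exposed to 10 of the fluorescein-tagged conjugates for 1, 2, 4 and 8 h, with DMSO and free 5(6)-carboxyfluorescein as controls. Uptake was read by flow cytometry in the FITC channel as the mean fluorescence of 10,000 cells, in triplicate.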
In general terms: A flow cytometer gives signals particle by particle.

Data set [8] concerns CCRF-CEM. Kind of data set: Cellular uptake in human CCRF-CEM cells at 10 uM after 1 to 8 hrs measured after 5 mins trypsin wash off by flow cytometry relative to control. The format is ADME, cell-based.
For data set [9], the system named is Human immunodeficiency virus 1. The experiment in a line: Antiviral activity against Human immunodeficiency virus 1 infected in human CEM-SS cells assessed as inhibition of viral replication. It counts as functional, organism-based. Conditions: Human immunodeficiency virus 1, CEM-SS.

The structures appear in SMILES notation. The source made the active and inactive calls. No cut-off for these calls is given here.

As to `O=C(O)c1ccc2c(c1)C1(OC2=O)c2ccc(O)cc2Oc2cc(O)ccc21`, the Drug uptake result in the data set with CCRF-CEM [1] is reported as “Not Active”.
With `CCSCCCCCCCCCCCC(=O)OC[C@@H]1C=C[C@H](n2cc(C)c(=O)[nH]c2=O)O1`, the CC50 in the data set with HeLa is > 200 µM. Further, the EC50 – broadly, the concentration giving half of the maximal effect – in data set [2] was determined as 14.4 µM; in [3], 5.8 µM; in data set [4], 46.5 µM. For the same molecule, the result in the data set listed under Homo sapiens [5] and in the data set listed under Homo sapiens [6] was inactive.
Regarding `Cc1cn([C@H]2C=C[C@@H](COC(=O)CCCCCCCCCCCBr)O2)c(=O)[nH]c1=O`, in the data set with HeLa, the CC50 was > 200 µM. Moreover, the concentration for a half-maximal effect (EC50) was 14.9 µM in [2], 2.3 µM in [3] and > 206 µM in data set [4].
As to `Cc1cn([C@H]2C=C[C@@H](COC(=O)CCCCCCCCCCCNC(=O)c3ccc(-c4c5ccc(=O)cc-5oc5cc(O)ccc45)c(C(=O)O)c3)O2)c(=O)[nH]c1=O`, the Drug uptake entry with CCRF-CEM [7], in the data set on CCRF-CEM [8] and in the data set on CCRF-CEM [1] was “Active” throughout.
For the molecule `Cc1cn([C@H]2C=C[C@@H](CO)O2)c(=O)[nH]c1=O` [STAVUDINE], the EC50 in [2] was determined as 26.8 µM; in data set [3], 28.1 µM; in data set [4], 136 µM.
For the molecule `Cc1cn([C@H]2C=C[C@@H](COC(=O)CCCCCCCCCCCN=[N+]=[N-])O2)c(=O)[nH]c1=O`, the CC50 in the data set with HeLa is > 200 µM. Besides, the EC50 in [2] stood at 6.7 µM; in data set [3] it was 3.1 µM; in data set [4], 22.4 µM. In addition, the outcome in the data set listed under Homo sapiens [5] and in the data set filed under Homo sapiens [6] was inactive.
Take `Cc1cn([C@H]2C=C[C@@H](COC(=O)CCNC(=O)c3ccc(-c4c5ccc(=O)cc-5oc5cc(O)ccc45)c(C(=O)O)c3)O2)c(=O)[nH]c1=O`: the Drug uptake entry in the data set on CCRF-CEM [7] and in the data set on CCRF-CEM [1] was “Not Active” each time.
In the case of `CCCCCCCCCCCCCC(=O)OC[C@@H]1C=C[C@H](n2cc(C)c(=O)[nH]c2=O)O1`, in the data set with HeLa, the CC50 was > 200 µM. In addition, the results for the EC50 in data set [2], in data set [3] and in data set [4] were 78.3 µM, 12.4 µM and > 230 µM, respectively. For the same molecule, the outcome in the data set filed under Homo sapiens [5] and in the data set filed under Homo sapiens [6] was inactive.
Take `CCSCCCCCCCCCCCC(=O)O`: the concentration for a half-maximal effect (EC50) in data set [9] was 9.4 µM.
